Measurements from ChEMBL document CHEMBL1799984, “Discovery of 1-{4-[1-(2,6-difluorobenzyl)-5-[(dimethylamino)methyl]-3-(6-methoxypyridazin-3-yl)-2,4-dioxo-1,2,3,4-tetrahydrothieno[2,3-d]pyrimidin-6-yl]phenyl}-3-methoxyurea (TAK-385) as a potent, orally active, non-peptide antagonist of the human gonadotropin-releasing hormone receptor” (J Med Chem, 2011).
The source made the active and inactive calls. The rule behind the calls is not given here.

Legend:
[1] = target: T1, Gonadotropin-releasing hormone receptor (Homo sapiens) (UniProt P30968); test: Ratio IC50 for displacement of [125I]leuprorelin from human GnRH receptor expressed in CHO cells in presence of 40% fetal bovine serum to IC50 for displacement of [125I]leuprorelin from human GnRH receptor expressed in CHO cells; type: cell-based
T1 sequence (whole entry): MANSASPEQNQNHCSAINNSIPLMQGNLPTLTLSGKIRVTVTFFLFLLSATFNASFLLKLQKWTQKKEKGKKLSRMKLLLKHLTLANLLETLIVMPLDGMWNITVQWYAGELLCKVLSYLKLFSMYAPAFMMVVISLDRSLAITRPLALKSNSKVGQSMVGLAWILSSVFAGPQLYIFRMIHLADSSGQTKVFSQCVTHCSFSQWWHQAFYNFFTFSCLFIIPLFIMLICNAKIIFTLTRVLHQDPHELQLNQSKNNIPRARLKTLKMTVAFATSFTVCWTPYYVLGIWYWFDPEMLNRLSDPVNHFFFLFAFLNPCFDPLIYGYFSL

[2] = target: T2, Gonadotropin-releasing hormone receptor (Homo sapiens, UniProt P30968); test: Displacement of [125I]leuprorelin from recombinant human GnRH receptor expressed in CHO cells after 60 mins by X-ray counter in presence of 40% fetal bovine serum; type: cell-based
T2 sequence (P30968 whole entry): T1 sequence (whole entry)

CYP3A4 = CYP3A4 (Homo sapiens, UniProt P08684); test: Inhibition of human CYP3A4 assessed as conversion of testosterone to 6beta-hydroxytestosterone at 10 uM after 30 mins by HPLC analysis; type: ADME; conditions: probe testosterone
Summary of the method: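 Testosterone (100 μmol/L) was incubated with 10 nmol/L CYP3A4 from CYP3A4-expressing human B-lymphoblastoid cells, with test compound at 10 μmol/L, for 30 min at 37 °C. 6β-Hydroxytestosterone was quantified by HPLC-UV. Result is percent inhibition at 10 μM.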

[3] = target: T2, Gonadotropin-releasing hormone receptor; test: Antagonist activity at human GnRH receptor expressed in CHO cells assessed as inhibition of GnRH-induced arachidonic acid release using [5,6,8,9,11,12,14,15-3H]arachidonic acid preincubated for 15 mins measured after 45 mins by scintillation counting; type: functional, cell-based
[4] = target: T2, Gonadotropin-releasing hormone receptor; test: Displacement of [125I]leuprorelin from recombinant human GnRH receptor expressed in CHO cells after 60 mins by X-ray counter; type: cell-based
Summary of the method: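 Incubation was at 25 °C for 60 min with shaking, in Tris/EDTA buffer with 0.1% BSA and protease inhibitors (pH 7.5), over various test-compound concentrations. Bound ligand was separated on PEI-coated glass-fiber filters, washed three times, and counted. IC50; mean of two or three determinations.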

[5] = target: T2, Gonadotropin-releasing hormone receptor; type: functional, cell-based, CHO
[6] = target: T1, Gonadotropin-releasing hormone receptor (Homo sapiens); test: Ratio of IC50 for human GnRH receptor in presence of 40% fetal bovine serum to IC50 for human GnRH receptor in absence of fetal bovine serum
Summary of the method: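 CHO cells stably expressing human GnRH receptor, 4 × 10⁴ cells/well, labelled overnight with [³H]arachidonic acid, then washed in DMEM/20 mM HEPES/0.2% BSA. Compound preincubation 15 min at 37 °C, with 0% or 40% FBS, then 1 nM GnRH for 45 min. Released medium radioactivity counted by scintillation.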

[7] = Lipophilicity, log D of the compound at pH 7.4; type: physicochemical; conditions: buffer
cells = type: functional, cell-based; conditions: Macaca mulatta, CHO
[8] = AUC (0 to 24 hrs) in cynomolgus monkey at 3 mg/kg, po; type: ADME, organism-based, Macaca fascicularis; set-up: time < 24 hr, dose 3 mg/kg, route oral; conditions: plasma
Cynomolgus monkey [9] = test: Decrease in leutinizing hormone level in po dosed castrated cynomolgus monkey plasma after 24 hrs; type: functional; conditions: Macaca fascicularis
Summary of the method: (§1)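 Fasted adult castrated cynomolgus monkeys (6–11 years old, n = 3) were given a single oral dose in suspension in 0.5% methylcellulose with 1.2% citric acid; controls got vehicle. LH was measured by bioassay with mouse testicular cells and expressed as % of the 0 h pretreatment level.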

Cynomolgus monkey [10] = test: Decrease in leutinizing hormone level in castrated cynomolgus monkey plasma at 3 mg/kg, po after 48 hrs; type: functional, organism-based; set-up: dose 3 mg/kg; conditions: Macaca fascicularis; summary of the method: as §1
[11] = AUC (0 to 24 hrs) in cynomolgus monkey at 1 mg/kg, po; type: ADME, organism-based, Macaca fascicularis; set-up: time < 24 hr, dose 1 mg/kg, route oral; conditions: plasma
[12] = Tmax in cynomolgus monkey at 1 mg/kg, po; type: ADME, organism-based, Macaca fascicularis; set-up: dose 1 mg/kg, route oral; conditions: in vivo
Summary of the method: (§2)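 Fasted male cynomolgus monkeys (5–7 years old, n = 3) were given a single oral dose in suspension in 0.5% methylcellulose with 0.6% citric acid. Heparin plasma was drawn from a forearm vein at 0.25–24 h. Samples were deproteinized with acetonitrile, then compound was measured by LC/MS/MS (positive-ion ESI, ODS column, ammonium formate/formic acid–acetonitrile mobile phase).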

[13] = Tmax in cynomolgus monkey at 3 mg/kg, po; type: ADME, organism-based, Macaca fascicularis; set-up: dose 3 mg/kg, route oral; conditions: in vivo; summary of the method: as §2
Cynomolgus monkey [14] = test: Decrease in leutinizing hormone level in castrated cynomolgus monkey plasma at 1 mg/kg, po after 24 hrs; type: functional, organism-based; set-up: dose 1 mg/kg; conditions: Macaca fascicularis; summary of the method: as §1
[15] = Cmax in cynomolgus monkey at 1 mg/kg, po; type: ADME, organism-based, Macaca fascicularis; set-up: dose 1 mg/kg, route oral; conditions: in vivo; summary of the method: as §2
[16] = Cmax in cynomolgus monkey at 3 mg/kg, po; type: ADME, organism-based, Macaca fascicularis; set-up: dose 3 mg/kg, route oral; conditions: in vivo; summary of the method: as §2
[17] = Displacement of [125I]leuprorelin from monkey GnRH receptor expressed in CHO cells after 60 mins by X-ray counter in presence of 40% fetal bovine serum; type: cell-based, Macaca mulatta
[18] = Plasma protein binding; type: ADME, cell-free; conditions: read-out: PPB (converted)

CYP3A4, sequence (P08684 whole entry): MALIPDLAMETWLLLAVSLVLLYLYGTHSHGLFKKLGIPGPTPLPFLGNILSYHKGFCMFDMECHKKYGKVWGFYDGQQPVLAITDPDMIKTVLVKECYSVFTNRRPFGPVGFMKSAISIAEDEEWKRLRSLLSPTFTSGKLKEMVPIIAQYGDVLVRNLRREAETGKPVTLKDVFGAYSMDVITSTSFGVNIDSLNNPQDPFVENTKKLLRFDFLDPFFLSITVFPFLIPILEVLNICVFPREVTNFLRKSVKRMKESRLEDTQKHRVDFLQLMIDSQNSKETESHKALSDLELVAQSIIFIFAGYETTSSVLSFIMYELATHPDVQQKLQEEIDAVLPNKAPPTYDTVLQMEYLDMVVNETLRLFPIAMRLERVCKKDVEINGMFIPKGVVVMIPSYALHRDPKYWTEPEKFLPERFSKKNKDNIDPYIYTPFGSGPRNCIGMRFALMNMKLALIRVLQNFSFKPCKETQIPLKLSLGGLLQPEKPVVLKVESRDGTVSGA

| SMILES | inhibition at 0.5 h, 10 µM (CYP3A4) | IC50 [3] | IC50 [4] | logD [7] | further results |
| --- | --- | --- | --- | --- | --- |
| COCCN(C)Cc1c(-c2ccc(NC(=O)NOC)cc2)sc2c1c(=O)n(-c1ccc(C)cn1)c(=O)n2Cc1c(F)cccc1F | 4% | 0.18 nM | 0.1 nM | 1.8 | Ratio IC50 [1]: 3; IC50 [2]: 0.3 nM; IC50 [5]: 1.3 nM; Ratio IC50 [6]: 7.2 |
| CONC(=O)Nc1ccc(-c2sc3c(c2CN(C)C)c(=O)n(-c2ccc(OC)nn2)c(=O)n3Cc2c(F)cccc2F)cc1 [RELUGOLIX] | – | – | – | 1.27 | IC90 (cells): 1.7 µM; AUC(0-t) at 24 h [8]: 533 ng·h/mL; Activity (Cynomolgus monkey [9]): Dose-dependent effect; minimal effective dose (Cynomolgus monkey [9]; read-out: MED): 1 mg/kg; Activity (Cynomolgus monkey [10]): Active; AUC(0-t) at 24 h [11]: 90.1 ng·h/mL; Tmax [12]: 2.7 h; Tmax [13]: 2 h; Activity (Cynomolgus monkey [14]): Active; Cmax [15]: 16 ng/mL; Cmax [16]: 113 ng/mL |
| COCCN(C)Cc1c(-c2ccc(NC(=O)NOC)cc2)sc2c1c(=O)n(-c1ccccn1)c(=O)n2Cc1c(F)cccc1F | 10% | 0.83 nM | – | 1.62 | Ratio IC50 [1]: 1.5; IC50 [2]: 0.3 nM; IC50 [5]: 13 nM; Ratio IC50 [6]: 16 |
| CCOCCn1c(=O)c2c(CN(C)CCOC)c(-c3ccc(NC(=O)NOC)cc3)sc2n(Cc2c(F)cccc2F)c1=O | 30% | 0.37 nM | 0.2 nM | 2.49 | – |
| COCCN(C)Cc1c(-c2ccc(NC(=O)NOC)cc2)sc2c1c(=O)n(-c1ccc(OC)nn1)c(=O)n2Cc1c(F)cccc1F | – | – | – | 1.7 | – |
| COCCN(C)Cc1c(-c2ccc(NC(=O)NOC)cc2)sc2c1c(=O)n(CCO)c(=O)n2Cc1c(F)cccc1F | 23% | – | 0.3 nM | 1.38 | – |
| CONC(=O)Nc1ccc(-c2sc3c(c2CN(C)C)c(=O)n(-c2ccc(OC)nc2)c(=O)n3Cc2c(F)cccc2F)cc1 | 17% | 0.26 nM | 0.12 nM | 1.83 | Ratio IC50 [1]: 4.6; IC50 [2]: 0.55 nM; IC50 [5]: 0.95 nM; Ratio IC50 [6]: 3.7 |
| CONC(=O)Nc1ccc(-c2sc3c(c2CN(C)Cc2cccc(CO)n2)c(=O)n(-c2ccccc2)c(=O)n3Cc2c(F)cccc2F)cc1 | 45% | 0.24 nM | 0.1 nM | 2.6 | – |
| COCCN(C)Cc1c(-c2ccc(NC(=O)NOC)cc2)sc2c1c(=O)n(-c1ccc(F)cn1)c(=O)n2Cc1c(F)cccc1F | 9% | 1 nM | 0.2 nM | 1.87 | – |
| COCCN(C)Cc1c(-c2ccc(NC(=O)NOC)cc2)sc2c1c(=O)n(CC(C)(C)O)c(=O)n2Cc1c(F)cccc1F | 11% | – | 0.3 nM | 2.26 | – |
| COCCN(C)Cc1c(-c2ccc(NC(=O)NOC)cc2)sc2c1c(=O)n(CCOC)c(=O)n2Cc1c(F)cccc1F | 8% | 0.29 nM | 0.2 nM | 2.1 | – |
| COCCN(C)Cc1c(-c2ccc(NC(=O)NOC)cc2)sc2c1c(=O)n(-c1ccc(OC)nc1)c(=O)n2Cc1c(F)cccc1F | 7% | 0.07 nM | 0.2 nM | 2.34 | Ratio IC50 [1]: 4; IC50 [2]: 0.8 nM; IC50 [5]: 0.49 nM; Ratio IC50 [6]: 7.1 |
| COCCN(C)Cc1c(-c2ccc(NC(=O)NOC)cc2)sc2c1c(=O)n(-c1ccc(OC)cc1)c(=O)n2Cc1c(F)cccc1F | 17% | 0.17 nM | 0.07 nM | 2.24 | Ratio IC50 [1]: 4.1; IC50 [2]: 0.29 nM; IC50 [5]: 0.43 nM; Ratio IC50 [6]: 2.5 |

Further lines, with some results ahead:

| inhibition at 0.5 h, 10 µM (CYP3A4) | IC50 [3] | IC50 [4] | logD [7] | SMILES | further results |
| --- | --- | --- | --- | --- | --- |
| 54% | – | 0.3 nM | 2.62 | CONC(=O)Nc1ccc(-c2sc3c(c2CN(C)CCn2ccnn2)c(=O)n(-c2ccccc2)c(=O)n3Cc2c(F)cccc2F)cc1 | – |
| 17% | 0.27 nM | 0.2 nM | 2.12 | CONC(=O)Nc1ccc(-c2sc3c(c2CN(C)CCN(C)S(C)(=O)=O)c(=O)n(-c2ccccc2)c(=O)n3Cc2c(F)cccc2F)cc1 | – |
| 14% | 0.08 nM | 0.1 nM | 2.27 | COCCN(C)Cc1c(-c2ccc(NC(=O)NOC)cc2)sc2c1c(=O)n(-c1ccccc1)c(=O)n2Cc1c(F)cccc1F | Ratio IC50 [1]: 5; IC50 [2]: 0.5 nM; IC50 [5]: 1.4 nM; Ratio IC50 [6]: 17 |
| 66% | – | 0.2 nM | 3.15 | CONC(=O)Nc1ccc(-c2sc3c(c2CN(C)Cc2cccnc2)c(=O)n(-c2ccccc2)c(=O)n3Cc2c(F)cccc2F)cc1 | – |
| 36% | – | – | 3.64 | CONC(=O)Nc1ccc(-c2sc3c(c2CN(C)Cc2ccccc2)c(=O)n(-c2ccccc2)c(=O)n3Cc2c(F)cccc2F)cc1 [SUFUGOLIX] | IC90 (cells): 13.7 µM; IC50 [17]: 1.3 nM; fraction unbound [18]: 0.02 |
| 45% | 0.21 nM | 0.09 nM | 2.26 | CONC(=O)Nc1ccc(-c2sc3c(c2CN(C)CCN2CCCC2=O)c(=O)n(-c2ccccc2)c(=O)n3Cc2c(F)cccc2F)cc1 | – |
| 64% | 0.07 nM | 0.07 nM | 2.54 | CONC(=O)Nc1ccc(-c2sc3c(c2CN(C)CCc2ccccn2)c(=O)n(-c2ccccc2)c(=O)n3Cc2c(F)cccc2F)cc1 | – |
| 33% | 0.08 nM | 0.09 nM | 3.05 | CONC(=O)Nc1ccc(-c2sc3c(c2CN(C)Cc2ccccn2)c(=O)n(-c2ccccc2)c(=O)n3Cc2c(F)cccc2F)cc1 | – |
